Measured values pooled from the literature.
Protocols differ between the studies behind these lines. In brackets after ≈: the same amount, converted by molar mass.

Structure (SMILES)	target or system	assay	system	setting	quantity	result
Cc1c(C)c2c(c(C)c1O)CCC(C)(C(=O)O)O2 (stereo not drawn)		ABTS scavenging		1 h	IC50	20100 nM
O=C(N/N=C1\C(=O)N(Cc2ccccc2)c2ccc(F)cc21)c1cc2ccccc2[nH]1	A549	cell growth or viability		30 µM	inhibition	99.1%
O=C(NCCCCCCNc1c2c(nc3ccccc13)CCCC2)c1ccccc1O		ABTS scavenging		1 h	IC50	21300 nM
Nc1ncnc2c([C@@H]3N[C@H](CO)[C@@H](O)[C@H]3O)c[nH]c12	unidentified influenza virus	viral replication, inhibitor	MDCK	0.1 µM	inhibition	0%
O=C(N/N=C1\C(=O)N(Cc2ccccc2)c2ccc(Cl)cc21)c1cc2ccccc2[nH]1	A549	cell growth or viability, imaging		24 h	IC50	1770 nM
CC(C)=CCC/C(C)=C/COc1cc(O)cc(O)c1C(=O)c1ccccc1		ABTS scavenging, absorbance		5 min	IC50	380000 nM
CC(C)(C)OC(=O)N1CCN(c2ccc(-c3cnc4[nH]cc(C(=O)c5cccc(F)c5)c4c3)cn2)CC1	A549	cell growth or viability, MTT		10 µM, 48 h	viability	93.7%
Cc1c(C)c2c(c(C)c1O)CCC(C)(C(=O)O)O2 (stereo not drawn)		ABTS scavenging			IC50	6.16 µg/mL
COC(=O)C(Cc1c[nH]c2ccccc12)n1c(C)nc2c(N)nc(=O)[nH]c21 (stereo not drawn)	unidentified influenza virus	viral replication	A549, H1N1 PR8	24 h	IC50	310 nM
CCOC(=O)c1c([C@@H]2C[C@H]2c2ccccc2)n(C)c2ccc(O)cc12 (relative stereo)	Punta Toro virus	cytopathic effect			MIC50	> 100 µg/mL
COc1ccc(C(=O)c2c[nH]c3ncc(-c4ccc(N5CCNCC5)nc4)cc23)cc1	A549	cell growth or viability, MTT		10 µM, 48 h	viability	110%
C[C@@H]1[C@H](O)[C@@H](C)/C=C/C=C/C=C/C=C/C=C/C=C/C=C/[C@H](O[C@@H]2O[C@H](C)[C@@H](O)[C@H](N)[C@@H]2O)C[C@@H]2O[C@](O)(C[C@@H](O)C[C@@H](O)[C@H](O)CC[C@@H](O)C[C@@H](O)CC(=O)O[C@H]1C)C[C@H](O)[C@H]2C(=O)O	Leishmania donovani	parasite growth		amastigote	IC50	0.21 µg/mL
COc1ccc2c(c1)/C(=N/NC(=O)c1cc3ccccc3[nH]1)C(=O)N2Cc1ccccc1	A549	cell growth or viability		30 µM	inhibition	97.4%
Oc1c(Cl)cc(Cl)cc1Sc1cc(Cl)cc(Cl)c1O	Betapolyomavirus hominis	viral replication, inhibitor, qPCR	Vero	30 µM, 5 days	inhibition	~70%
C[C@]12C=CC(=O)C[C@@H]1CC[C@@H]1[C@@H]2C(=O)C[C@@]2(C)[C@H]1CC[C@]2(C)O	NIH3T3	cell growth or viability, MTT		24 h	IC50	> 30000 nM
Cc1nc2c(N)nc(=O)[nH]c2n1C(Cc1ccccc1)C(=O)O (stereo not drawn)	unidentified influenza virus	viral replication	A549, H1N1 PR8	24 h	IC50	520 nM
O=C(c1ccc(F)cc1)c1c[nH]c2ncc(-c3ccc(N4CCNCC4)cc3)cc12	A549	cell growth or viability, MTT		10 µM, 48 h	viability	89.1%
N=C(N)c1ccc(OCCCCCOc2ccc(C(=N)N)cc2)cc1	Leishmania donovani	parasite growth		amastigote	IC90	9 µg/mL (≈ 26.4 µM)
CCOC(=O)C1=C[C@@H](OC(CC)CC)[C@H](NC(C)=O)[C@@H](N)C1	unidentified influenza virus	viral replication	A549, H1N1 PR8	24 h	IC50	180 nM
Cc1cc(C(C)(C)C)c(O)c(C(C)(C)C)c1		ABTS scavenging, absorbance		5 min	IC50	80 nM
Cc1nc2c(N)nc(=O)[nH]c2n1C(Cc1c[nH]c2ccccc12)C(=O)O (stereo not drawn)	unidentified influenza virus	viral replication	A549, H1N1 PR8	24 h	IC50	510 nM
CC(C)(C)OC(=O)N1CCN(c2ccc(-c3cnc4[nH]cc(C(=O)c5ccc(F)cc5)c4c3)cc2)CC1	A549	cell growth or viability, MTT		10 µM, 48 h	viability	91.5%
Cc1nc2c(N)nc(N)nc2n1CC(=O)O	unidentified influenza virus	viral replication	A549, H1N1 PR8	24 h	IC50	526 nM
COc1cc(Nc2nc(C#N)cc3c(-c4ccccc4)n[nH]c23)cc(OC)c1OC	PC-3	cell growth or viability, MTS		48 h	IC50	4300 nM
